“And” between values parts separate entries of the source, which are not always exact repeats. Identical values can stand only once. Like-named read-outs stand apart in the source and are kept apart here.
Columns and labels:
B-RAF–mutated melanoma = conditions: patients with B-RAF–mutated melanoma ref 12, 33; cited from earlier work
VEGFR2 = conditions: inhibition of VEGFR2 ref 15; cited from earlier work
[1] = system: EGFR, DDR1, DDR2, EPHA3, FLT3, VEGFR2, ABL1, RET, EPHGA7, EPHB2, MNK2, and ZAK; conditions: EPHGA7, EPHB2, MNK2, ZAK ref 15; cited from earlier work
[2] = system: tumor FDG uptake in patients with solid tumors; assay: FDG-PET-CT scans; assay type: in vivo, human
Procedure, shortened: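 Exploratory FDG uptake measured by FDG-PET-CT at screening and again on cycle 2, day 1 (± 3 days) in patients receiving the oral test compound once daily in 21-day cycles. Each patient's on-treatment uptake category was compared with the baseline scan.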

[3] = system: K-RAS/N-RAS–mutated solid tumors; assay: Antitumor activity; assay type: in vivo, human
[4] = system: B-RAF– or K-RAS/N-RAS–mutated solid tumors; assay type: in vivo, human
Procedure, shortened: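 Oral test compound once daily: escalation cohorts at 5–60 mg; expansion at 30 mg/d in 21-day cycles in patients with B-RAF or K-RAS/N-RAS mutations. Treatment continued until unacceptable toxicity or withdrawal, with treatment beyond progression allowed if clinically beneficial. Response and stable disease scored per RECIST v1.1, investigator-assessed in expansion. Time-to-event end points summarized by Kaplan-Meier estimators.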

[5] = system: B-RAF–mutated solid tumors; assay: Antitumor activity; assay type: in vivo, human
[6] = Plasma pharmacokinetics in patients; assay type: in vivo; conditions: human
Procedure, shortened: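 Oral test compound given as a single dose on cycle 1, day 1, then a 2-day treatment-free period for single-dose PK sampling, then once daily on days 4–24 and continuously in 21-day cycles. Doses were 10–60 mg. Plasma was sampled at prespecified time points on cycle 1, day 1 and cycle 2, day 1. Accumulation ratios for Cmax, AUC0-9 and AUC0-24 were taken as cycle 2/cycle 1.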

[7] = system: patients with advanced/metastatic solid tumors; assay: Safety and tolerability; assay type: in vivo, human
[8] = cycle 2, day 1, 34 patients (7 missing postbaseline results)
[9] = cycle 2, day 1 vs baseline, 1 patient
[10] = K-RAS^mut/N-RAS^mut patients (n = 66), both phases
[11] = B-RAF^mut patients (n = 53), both phases
[12] = Dose Expansion (n = 96), 30 mg/d

CC(C)(C)c1nc(-c2cccc(NS(=O)(=O)c3c(F)cccc3F)c2F)c(-c2ccnc(N)n2)s1 [dabrafenib]
DCR (B-RAF–mutated melanoma): 91% | ORR (B-RAF–mutated melanoma): 50%

O=C1CCc2c(Oc3ccc4c(c3)[C@@H]3[C@H](O4)[C@H]3c3nc4ccc(C(F)(F)F)cc4[nH]3)ccnc2N1 [lifirafenib]
IC50 (VEGFR2): 108 nM | IC50s relative to that for B-RAF^V600E [1]: ≤ 10 fold | Patients with high FDG uptake [2, 8]: 15 patients | Patients with low FDG uptake [2, 8]: 1 patient | Patients with moderate FDG uptake [2, 8]: 10 patients | Patients with no FDG uptake [2, 8]: 1 patient | Patients who changed from high to low FDG uptake [2, 9]: 2.9% | Patients who changed from low to no FDG uptake [2, 9]: 2.9% | Patients who changed from high to moderate FDG uptake ([2]; cycle 2, day 1 vs baseline, 7 patients): 20.6% | Patients with partial metabolic reduction per EORTC criteria ([2]; dose escalation): 11 patients | Patients with complete metabolic reduction ([2]; dose escalation, B-RAF mutation, 40 mg/d): 1 patient | Patients with partial/complete metabolic reductions by FDG-PET-CT scan ([2]; dose escalation, of 34 patients): 12 patients | Patients with partial/complete metabolic reduction who received ≥ 30 mg/d ([2]; of 12 patients with metabolic reductions): 11 patients | Patients with confirmed PR ([3]; K-RAS codon 12–mutated NSCLC, 30 mg/d): 1 n | Patients with duration of treatment > 1 year ([3]; K-RAS mutations): 5 n | Patients with confirmed responses ([3]; K-RAS mutations, entire study): 2 patients | Responses ([3]; K-RAS/N-RAS–mutated colorectal cancer (n = 20)): No responses | Best overall response (confirmed): CR [3, 10]: 0 No. (%) | Best overall response (confirmed): NE/missing [3, 10]: 15 (22.7) No. (%) | Best overall response (confirmed): PD [3, 10]: 16 (24.2) No. (%) | Best overall response (confirmed): PR [3, 10]: 2 (3.0) No. (%) | Best overall response (confirmed): SD [3, 10]: 33 (50.0) No. (%) | Disease control rate (CR + PR + SD) [3, 10]: 35 (53.0) No. (%) | Objective response rate (CR + PR) [3, 10]: 2 (3.0) No. (%) | Patients with SD ([3]; K-RAS– or N-RAS–mutated CRC): Twelve | Patients with SD ([3]; K-RAS–mutated NSCLC (codon 12 mutated and K-RAS G13D, n = 1 each)): 2 patients | Patients with SD ([3]; K-RAS–mutated endometrial cancer (codon 12 mutated, n = 4; codon 2 mutated, n = 1)): 5 patients | Patients with confirmed PR ([3]; K-RAS–mutated endometrial cancer, 20 mg/d): 1 n | ORR ([3]; patients with K-RAS mutations, entire study): 3.4% | Patients with SD ([3]; patients with K-RAS mutations, entire study, 32 patients): 54.2% | Patients with confirmed clinical responses ([4]; dose escalation, n = 3, all had FDG-PET-CT responses): 8.6% | Median DoR ([4]; dose escalation, 95% CI, 6.8 to 31.7 months): 31.7 months | Median DoR ([4]; dose expansion, 95% CI, 1.9 months to not reached): 11.1 months | Median duration of SD ([4]; dose expansion, 95% CI, 3.5 to 4.9 months): 4.1 months | Patients with duration of treatment > 1 year ([5]; B-RAF mutations): 10 n | DCR ([5]; B-RAF^V600–mutated thyroid cancer (3 patients)): 100% | ORR ([5]; B-RAF^V600–mutated thyroid cancer, one of 3 patients confirmed PR): 33.3% | Best overall response (confirmed): CR [5, 11]: 1 (1.9) No. (%) | Best overall response (confirmed): NE/missing [5, 11]: 9 (17.0) No. (%) | Best overall response (confirmed): PD [5, 11]: 8 (15.1) No. (%) | Best overall response (confirmed): SD [5, 11]: 27 (50.9%) No. (%) and 27 (50.9) No. (%) | Disease control rate (CR + PR + SD) [5, 11]: 36 (67.9) No. (%) | Objective response rate (CR + PR) [5, 11]: 9 (17.0) No. (%) | Patients with confirmed PR ([5]; B-RAF–mutated thyroid cancer/PTC): 2 n | Patients with confirmed PR ([5]; human, in vivo): 1 n | half-life ([6]; oral): 15 to 59 h | Tmax ([6]; po): 3 h | Patients with dose interruptions/reductions as a result of drug toxicity ([7]; 40 mg/d, typically between days 13 and 28 of cycle 1): 70% | TEAE Abdominal pain, upper, Any Grade ([7]; Dose Escalation (n = 35)): 4 (11.4) No. (%) | TEAE Abdominal pain, upper, Grade ≥ 3 ([7]; Dose Escalation (n = 35)): 0 (0.0) No. (%) | TEAE Gastroesophageal reflux disease, Any Grade ([7]; Dose Escalation (n = 35)): 6 (17.1) No. (%) | TEAE Gastroesophageal reflux disease, Grade ≥ 3 ([7]; Dose Escalation (n = 35)): 0 (0.0) No. (%) | TEAE Musculoskeletal chest pain, Any Grade ([7]; Dose Escalation (n = 35)): 6 (17.1) No. (%) | TEAE Musculoskeletal chest pain, Grade ≥ 3 ([7]; Dose Escalation (n = 35)): 0 (0.0) No. (%) | TEAE Palmoplantar erythrodysesthesia syndrome, Any Grade ([7]; Dose Escalation (n = 35)): 11 (31.4) No. (%) | TEAE Palmoplantar erythrodysesthesia syndrome, Grade ≥ 3 ([7]; Dose Escalation (n = 35)): 2 (5.7) No. (%) | TEAE Upper respiratory tract infection, Any Grade ([7]; Dose Escalation (n = 35)): 6 (17.1) No. (%) | TEAE Upper respiratory tract infection, Grade ≥ 3 ([7]; Dose Escalation (n = 35)): 0 (0.0) No. (%) | TEAE Urinary tract infection, Any Grade ([7]; Dose Escalation (n = 35)): 4 (11.4) No. (%) | TEAE Urinary tract infection, Grade ≥ 3 ([7]; Dose Escalation (n = 35)): 0 (0.0) No. (%) | TEAE γ-Glutamyl transferase increase, Any Grade ([7]; Dose Escalation (n = 35)): 6 (17.1) No. (%) | TEAE γ-Glutamyl transferase increase, Grade ≥ 3 ([7]; Dose Escalation (n = 35)): 4 (11.4) No. (%) | TEAE Abdominal pain, upper, Any Grade [7, 12]: 8 (8.3) No. (%) | TEAE Abdominal pain, upper, Grade ≥ 3 [7, 12]: 2 (2.1) No. (%) | TEAE Gastroesophageal reflux disease, Any Grade [7, 12]: 4 (4.2) No. (%) | TEAE Gastroesophageal reflux disease, Grade ≥ 3 [7, 12]: 0 (0.0) No. (%) | TEAE Musculoskeletal chest pain, Any Grade [7, 12]: 7 (7.3) No. (%) | TEAE Musculoskeletal chest pain, Grade ≥ 3 [7, 12]: 0 (0.0) No. (%) | TEAE Palmoplantar erythrodysesthesia syndrome, Any Grade [7, 12]: 20 (20.8) No. (%) | TEAE Palmoplantar erythrodysesthesia syndrome, Grade ≥ 3 [7, 12]: 1 (1.0) No. (%) | TEAE Upper respiratory tract infection, Any Grade [7, 12]: 5 (5.2) No. (%) | TEAE Upper respiratory tract infection, Grade ≥ 3 [7, 12]: 0 (0.0) No. (%) | TEAE Urinary tract infection, Any Grade [7, 12]: 10 (10.4) No. (%) | TEAE Urinary tract infection, Grade ≥ 3 [7, 12]: 1 (1.0) No. (%) | TEAE γ-Glutamyl transferase increase, Any Grade [7, 12]: 4 (4.2) No. (%) | TEAE γ-Glutamyl transferase increase, Grade ≥ 3 [7, 12]: 4 (4.2) No. (%) | Time to occurrence of dose-limiting thrombocytopenia ([7]; after initial dosing, dose escalation): 2-3 weeks | Patients who experienced reversible DLTs ([7]; among patients eligible for DLT assessment (n = 31), dose escalation): 6 patients | DLT: grade 3 increased ALT ([7]; dose escalation): 1 n | DLT: grade 4 thrombocytopenia ([7]; dose escalation): 5 n | Grade ≥ 3 treatment-related TEAE fatigue ([7]; dose escalation): 11.4% | Grade ≥ 3 treatment-related TEAE hypertension ([7]; dose escalation): 11.4% | Grade ≥ 3 treatment-related TEAE thrombocytopenia ([7]; dose escalation): 14.3% | Patients with TEAEs that led to discontinuation ([7]; dose escalation (n = 35), five patients): 14.3% | Patients with grade ≥ 3 TEAEs (including DLTs) ([7]; dose escalation, 26 patients): 74.3% | Share of patients reporting grade ≥ 3 TEAEs ([7]; dose escalation, 40, 50, and 60 mg/d cohorts): 61.5% | Share of patients reporting grade ≥ 3 TEAEs ([7]; dose escalation, lower-dose cohorts): 38.5% | Dose-limiting thrombocytopenia that occurred at 40 and 60 mg/d ([7]; dose escalation, n = 2 each (eighty percent)): 4 of 5 | Maximum tolerated dose (MTD) ([7]; dose escalation, once-daily oral dosing): 40 mg/day | Grade ≥ 3 treatment-related AE fatigue ([7]; dose expansion): 7.3% | Grade ≥ 3 treatment-related AE hypertension ([7]; dose expansion): 8.3% | Patients with TEAEs that led to discontinuation ([7]; dose expansion (n = 96), 19 patients): 19.8% | Patients with serious TEAEs ([7]; dose expansion (n = 96), 56 patients): 58.3% | Patients with grade ≥ 3 TEAEs ([7]; dose expansion (n = 96), 68 patients): 70.8% | Patients with AEs that led to a dose adjustment ([7]; dose expansion, fifty patients): 52% | Patients with TEAEs that led to death (considered unrelated to treatment) ([7]; dose expansion, four patients, 6 TEAEs): 4.2% | Cutaneous SCC or keratoacanthoma ([7]; during the entire study): not reported | DLTs that occurred at doses ≥ 40 mg/d ([7]; of 6 patients with DLTs, dose escalation): 5 patients | Time to platelet count recovery ([7]; platelet transfusion or prednisolone and withholding of lifirafenib): 6 to 20 days

CCCS(=O)(=O)Nc1ccc(F)c(C(=O)c2c[nH]c3ncc(-c4ccc(Cl)cc4)cc23)c1F [vemurafenib]
ORR (B-RAF–mutated melanoma): 48%

— article PMC7325368 (Journal of Clinical Oncology, 2020)
